# Experimental data collected from several papers.
# Each line is one published result; the experiments were not run side by side. pIC50: −log10 of the molar value.
# ache: Acetylcholinesterase (ache, Electrophorus electricus, UniProt O42275)
# Chrna7: Neuronal acetylcholine receptor subunit alpha-7 (Chrna7, Rattus norvegicus, UniProt Q05941)
SMILES,target,read-out,mode,technique,setting,pIC50
CC(C)C[C@H](NC(=O)[C@H]1O[C@@H]1C(=O)O)C(=O)NCCCCN=C(N)N,"Pro-cathepsin H (Homo sapiens, UniProt P09668)",enzyme activity,inhibitor,,,7.60
C#CCN(C)CCCCCCCCOc1cccc(CN(C)c2c3c(nc4ccc(C)cc24)CCCC3)c1,ache,enzyme activity,inhibitor,Ellman,,4.49
CCCCCCCCCC(=O)N[C@@H](CCCN=C(N)N)C(=O)N[C@H](C(=O)N[C@@H](CCCCN)C(=O)N[C@@H](CCCN=C(N)N)C(=O)CCl)C(C)C,"Furin (FURIN, Homo sapiens, UniProt P09958)",enzyme activity,inhibitor,,,8.87
COc1ccc2[nH]c3c(c2c1)CCN(C)CC3,Chrna7,ion current,antagonist,two-electrode voltage clamp,oocytes,4.94
CNC(=O)c1ccc(-c2cnn3ccc(C(=O)N(C)c4ccc(Cl)c(C(=O)OC)c4)cc23)cc1,"Tyrosine-protein kinase receptor UFO (AXL, Homo sapiens, UniProt P30530)",enzyme activity,inhibitor,,,< 4.52
C#CCN(C)CCCOc1cccc(CN(C)c2c3c(nc4ccc(C)cc24)CCCC3)c1,ache,enzyme activity,inhibitor,Ellman,,5.27
CNC(=O)c1ccc(-c2cnn3ccc(C(=O)N(C)c4ccc(Cl)c(C(=O)O)c4)cc23)cc1,"Ephrin type-A receptor 4 (EPHA4, Homo sapiens, UniProt P54764)",enzyme activity,inhibitor,,,< 4.52
COc1ccc2c3c([nH]c2c1)CCN(C)CC3,Chrna7,ion current,antagonist,two-electrode voltage clamp,oocytes,4.99
